In ChEMBL document CHEMBL4038323, “Discovery and Kinetic Profiling of 7-Aryl-1,2,4-triazolo[4,3-a]pyridines: Positive Allosteric Modulators of the Metabotropic Glutamate Receptor 2” (J Med Chem, 2017):
The source made the active and inactive calls. The rule behind the calls is not given here.

Columns and labels:
[1] = biological target: T1, Metabotropic glutamate receptor 2 (Homo sapiens, UniProt Q14416); experiment: Positive allosteric modulation of human metabotropic glutamate receptor 2 expressed in CHOK1 cells assessed as cellular impedance response by label-free xCELLigence assay
Target sequence in this assay (Q14416 19-872 limits assumed): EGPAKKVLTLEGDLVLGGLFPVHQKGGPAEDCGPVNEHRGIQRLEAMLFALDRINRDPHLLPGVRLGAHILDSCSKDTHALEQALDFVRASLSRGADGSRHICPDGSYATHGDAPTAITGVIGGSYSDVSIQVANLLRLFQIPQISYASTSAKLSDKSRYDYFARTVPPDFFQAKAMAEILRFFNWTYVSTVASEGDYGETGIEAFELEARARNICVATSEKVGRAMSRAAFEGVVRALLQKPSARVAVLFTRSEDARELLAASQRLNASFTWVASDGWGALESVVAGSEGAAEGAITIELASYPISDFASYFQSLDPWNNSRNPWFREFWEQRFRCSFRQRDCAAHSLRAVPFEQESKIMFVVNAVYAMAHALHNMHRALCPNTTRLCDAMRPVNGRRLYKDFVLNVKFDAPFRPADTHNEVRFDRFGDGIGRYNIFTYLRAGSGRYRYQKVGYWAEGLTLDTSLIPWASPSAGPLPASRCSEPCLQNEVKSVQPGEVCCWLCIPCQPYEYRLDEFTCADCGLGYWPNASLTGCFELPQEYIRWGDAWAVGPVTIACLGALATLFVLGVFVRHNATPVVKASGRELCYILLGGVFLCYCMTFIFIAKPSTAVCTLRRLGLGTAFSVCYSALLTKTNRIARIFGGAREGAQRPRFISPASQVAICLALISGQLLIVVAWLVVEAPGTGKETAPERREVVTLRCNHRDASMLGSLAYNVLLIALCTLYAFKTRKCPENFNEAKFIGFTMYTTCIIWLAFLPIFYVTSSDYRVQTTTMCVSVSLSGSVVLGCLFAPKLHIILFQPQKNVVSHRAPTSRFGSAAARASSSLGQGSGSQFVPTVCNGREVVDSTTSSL

[2] = biological target: T1, Metabotropic glutamate receptor 2; experiment: Positive allosteric modulation of human metabotropic glutamate receptor 2 expressed in CHOK1 cells assessed as cellular impedance at 200 nM incubated for 5mins followed by compound washout in presence of endogenous glutamate levels by RTCA; assay type: cell-based
Target sequence in this assay (Q14416 19-872 limits assumed): as above

[3] = biological target: T1, Metabotropic glutamate receptor 2; experiment: Binding affinity to human metabotropic glutamate receptor 2 expressed in CHOK1 cell membranes by scintillation proximity assay
Target sequence in this assay (Q14416 whole entry): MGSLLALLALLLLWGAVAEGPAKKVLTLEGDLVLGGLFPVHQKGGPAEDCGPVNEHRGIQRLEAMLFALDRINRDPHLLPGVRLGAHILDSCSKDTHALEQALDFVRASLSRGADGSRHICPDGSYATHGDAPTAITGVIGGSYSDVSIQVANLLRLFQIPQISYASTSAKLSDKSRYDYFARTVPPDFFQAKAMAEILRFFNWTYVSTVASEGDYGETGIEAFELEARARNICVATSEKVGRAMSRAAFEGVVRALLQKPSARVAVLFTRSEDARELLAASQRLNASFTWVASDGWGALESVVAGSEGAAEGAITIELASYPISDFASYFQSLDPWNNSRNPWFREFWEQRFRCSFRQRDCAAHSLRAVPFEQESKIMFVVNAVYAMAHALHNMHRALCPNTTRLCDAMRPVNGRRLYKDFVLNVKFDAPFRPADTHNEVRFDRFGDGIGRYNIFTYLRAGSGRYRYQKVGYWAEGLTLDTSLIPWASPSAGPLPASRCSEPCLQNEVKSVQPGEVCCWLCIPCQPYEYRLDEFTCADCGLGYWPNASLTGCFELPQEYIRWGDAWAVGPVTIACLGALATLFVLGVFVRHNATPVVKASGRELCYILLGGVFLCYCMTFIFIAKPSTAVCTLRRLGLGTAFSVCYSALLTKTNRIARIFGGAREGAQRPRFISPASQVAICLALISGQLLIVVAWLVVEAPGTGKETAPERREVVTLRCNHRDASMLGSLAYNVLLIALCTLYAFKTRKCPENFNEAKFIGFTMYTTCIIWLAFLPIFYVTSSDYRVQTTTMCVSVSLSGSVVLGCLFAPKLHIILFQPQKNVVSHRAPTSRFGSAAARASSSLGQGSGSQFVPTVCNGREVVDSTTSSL

[4] = biological target: T1, Metabotropic glutamate receptor 2; experiment: Positive allosteric modulation of human metabotropic glutamate receptor 2 expressed in CHOK1 cell membranes assessed as increase in glutamate-induced [35S]GTPgammaS binding preincubated for 30 mins followed by [35S]GTPgammaS addition measured after 30 mins by Topcount scintillation counting method; assay type: functional
Target sequence in this assay (Q14416 whole entry): as above

[5] = biological target: T1, Metabotropic glutamate receptor 2; experiment: Displacement of [3H]JNJ-46281222 from human metabotropic glutamate receptor 2 expressed in CHOK1 cell membranes assessed as residence time measured every 30 sec for 120 mins by scintillation proximity assay
Summary of the method: (§1)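 For the SPA competition association, CHO-K1_hmGlu2 membranes (20 µg) were pre-coupled 30 min to WGA SPA beads, then mixed with 6 nM [3H]JNJ-46281222, competitor and 1 mM glutamate. Counts were read every 30 s for 120 min at 28°C.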
Target sequence in this assay (Q14416 19-872 limits assumed): as the sequence (Q14416 19-872 limits assumed) above

[6] = biological target: T1, Metabotropic glutamate receptor 2; experiment: Displacement of [3H]JNJ-46281222 from human metabotropic glutamate receptor 2 expressed in CHOK1 cell membranes assessed as dissociation rate constant measured every 30 sec for 120 mins by scintillation proximity assay
Summary of the method: as §1
Target sequence in this assay (Q14416 19-872 limits assumed): as above

[7] = biological target: T1, Metabotropic glutamate receptor 2; experiment: Displacement of [3H]JNJ-46281222 from human metabotropic glutamate receptor 2 expressed in CHOK1 cell membranes assessed as association rate constant measured every 30 sec for 120 mins by scintillation proximity assay
Summary of the method: as §1
Target sequence in this assay (Q14416 19-872 limits assumed): as above

[8] = biological target: T1, Metabotropic glutamate receptor 2; experiment: Displacement of [3H]-JNJ46281222 from human metabotropic glutamate receptor 2 expressed in CHOK1 cell membranes after 60 mins by microbeta counting analysis
Target sequence in this assay (Q14416 whole entry): as the sequence (Q14416 whole entry) above

[9] = biological target: T1, Metabotropic glutamate receptor 2; experiment: Positive allosteric modulation of human metabotropic glutamate receptor 2 expressed in CHOK1 cells assessed as cellular impedance measured for 20 mins with 15 sec time interval followed by 40 mins with 5 mins time interval and subsequently measured with 15 mins time interval in presence of endogenous glutamate levels by RTCA; assay type: cell-based
Summary of the method: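 Whole-cell impedance (Cell Index) in CHO-K1_hmGlu2 cells, 40,000/well, 18 h at 37°C before compound addition. Endogenous glutamate was about 90 µM. […] Three experiments in duplicate.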
Target sequence in this assay (Q14416 whole entry): as above

Rattus norvegicus [10] = experiment: Effect on total sleep in Sprague-Dawley rat at 1 to 10 mg/kg, po measured for 2 hrs; assay type: ADME, organism-based; conditions: in vivo
Brain = experiment: Unbound concentration in Sprague-Dawley rat brain at 10 mg/kg, po measured after 1 hr; assay type: ADME, organism-based; conditions: in vivo
Rattus norvegicus [11] = experiment: In vivo positive allosteric modulation of metabotropic glutamate receptor 2 in Sprague-Dawley rat assessed as reduction in REM at 10 mg/kg, po measured for 24 consecutive 5 mins period; assay type: functional, organism-based
Summary of the method: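 Sprague-Dawley rats (n=8 per group) received single oral doses of 1, 3 or 10 mg/kg or 20% CD vehicle. REM sleep was scored in 24 consecutive 5-min bins over the first 2 h. Comparison was by mixed-model ANOVA.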

CHO-K1 = experiment: Effect on cellular impedance in CHOK1 cells up to 1 uM measured for 20 mins with 15 sec time interval followed by 40 mins with 5 mins time interval and subsequently measured with 15 mins time interval by RTCA; assay type: functional, cell-based; conditions: Cricetulus griseus
Summary of the method: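 xCELLigence impedance used 40,000 cells/well of wild-type CHO-K1 or CHO-K1_hmGlu2, rested 30 min at room temperature, then 18 h at 37°C, 5% CO2. Cells got 100 nM or 1 µM compound. Reads: every 15 s for 20 min, 5 min for 40 min, then 15 min. Baseline-corrected; three repeats in duplicate.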

[12] = biological target: T1, Metabotropic glutamate receptor 2; experiment: Displacement of [3H]-JNJ46281222 from human metabotropic glutamate receptor 2 expressed in CHOK1 cell membranes after 60 mins by liquid scintillation counting method
Target sequence in this assay (Q14416 whole entry): as above

[13] = biological target: Metabotropic glutamate receptor 3 (Homo sapiens) (UniProt Q14832); experiment: Agonist activity at human metabotropic glutamate receptor 3 expressed in HEK293 cells assessed as induction of Ca2+ internalization after 1 hr by fluo-4-AM dye based fluorescence assay; assay type: functional, cell-based
[14] = biological target: Metabotropic glutamate receptor 4 (Homo sapiens) (UniProt Q14833); experiment: Agonist activity at human metabotropic glutamate receptor 4 assessed as increase in [35S]GTPgammaS binding preincubated for 30 mins followed by [35S]GTPgammaS addition measured after 30 mins by Topcount scintillation counting method; assay type: functional
Sequence of Metabotropic glutamate receptor 4 (Homo sapiens) (Q14833 whole entry): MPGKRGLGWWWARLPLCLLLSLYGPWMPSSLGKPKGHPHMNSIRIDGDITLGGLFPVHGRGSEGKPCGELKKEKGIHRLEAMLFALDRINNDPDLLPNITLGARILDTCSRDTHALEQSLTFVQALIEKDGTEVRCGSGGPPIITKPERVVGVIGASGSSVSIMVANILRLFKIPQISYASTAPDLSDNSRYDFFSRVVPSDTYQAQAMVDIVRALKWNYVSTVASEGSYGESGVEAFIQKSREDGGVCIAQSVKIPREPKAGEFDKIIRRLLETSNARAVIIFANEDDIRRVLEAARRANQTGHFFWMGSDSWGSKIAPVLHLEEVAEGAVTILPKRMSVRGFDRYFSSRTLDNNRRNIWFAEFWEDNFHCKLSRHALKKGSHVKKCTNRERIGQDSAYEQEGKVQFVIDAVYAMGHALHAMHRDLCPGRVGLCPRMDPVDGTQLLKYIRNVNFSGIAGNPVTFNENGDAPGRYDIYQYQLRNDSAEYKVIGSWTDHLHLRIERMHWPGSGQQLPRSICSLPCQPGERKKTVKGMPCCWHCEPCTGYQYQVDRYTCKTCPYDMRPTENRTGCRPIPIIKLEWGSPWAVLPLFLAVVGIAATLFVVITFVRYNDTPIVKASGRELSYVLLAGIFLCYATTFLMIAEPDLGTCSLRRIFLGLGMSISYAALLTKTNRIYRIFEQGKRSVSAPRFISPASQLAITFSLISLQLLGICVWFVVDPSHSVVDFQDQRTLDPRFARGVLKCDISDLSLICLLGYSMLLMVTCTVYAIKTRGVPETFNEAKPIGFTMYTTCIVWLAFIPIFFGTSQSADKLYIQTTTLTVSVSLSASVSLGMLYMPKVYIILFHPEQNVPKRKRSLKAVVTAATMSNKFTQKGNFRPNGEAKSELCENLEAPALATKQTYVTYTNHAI

[15] = biological target: Metabotropic glutamate receptor 6 (Rattus norvegicus) (UniProt P35349); experiment: Antagonist activity at rat metabotropic glutamate receptor 6 expressed in CHO cell membranes assessed as inhibition of glutamate-induced [35S]GTPgammaS binding preincubated for 30 mins followed by [35S]GTPgammaS addition measured after 30 mins by Topcount scintillation counting method; assay type: functional
Sequence of Metabotropic glutamate receptor 6 (Rattus norvegicus) (P35349 whole entry): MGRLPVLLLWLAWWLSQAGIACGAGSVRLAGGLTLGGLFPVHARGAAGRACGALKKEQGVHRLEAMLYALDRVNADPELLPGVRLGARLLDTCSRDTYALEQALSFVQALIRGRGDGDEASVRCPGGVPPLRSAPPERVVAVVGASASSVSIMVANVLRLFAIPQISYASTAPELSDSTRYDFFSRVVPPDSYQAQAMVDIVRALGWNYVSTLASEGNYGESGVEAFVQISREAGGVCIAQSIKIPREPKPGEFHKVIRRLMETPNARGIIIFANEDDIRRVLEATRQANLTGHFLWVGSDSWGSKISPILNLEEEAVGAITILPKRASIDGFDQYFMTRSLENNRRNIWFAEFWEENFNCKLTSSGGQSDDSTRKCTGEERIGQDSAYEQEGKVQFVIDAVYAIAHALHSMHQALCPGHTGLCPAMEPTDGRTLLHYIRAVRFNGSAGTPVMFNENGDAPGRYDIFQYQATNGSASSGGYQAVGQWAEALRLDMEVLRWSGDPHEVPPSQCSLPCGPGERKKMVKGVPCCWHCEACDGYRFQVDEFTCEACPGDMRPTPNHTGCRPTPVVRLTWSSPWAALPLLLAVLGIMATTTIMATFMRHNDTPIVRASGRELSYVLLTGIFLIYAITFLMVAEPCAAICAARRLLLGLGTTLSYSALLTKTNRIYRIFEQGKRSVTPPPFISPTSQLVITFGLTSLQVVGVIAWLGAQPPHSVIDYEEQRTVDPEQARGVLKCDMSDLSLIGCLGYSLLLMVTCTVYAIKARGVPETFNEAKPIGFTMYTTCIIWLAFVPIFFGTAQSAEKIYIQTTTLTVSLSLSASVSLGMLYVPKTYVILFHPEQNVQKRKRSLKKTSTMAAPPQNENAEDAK

[16] = biological target: Metabotropic glutamate receptor 8 (Homo sapiens) (UniProt O00222); experiment: Agonist activity at human metabotropic glutamate receptor 8 expressed in HEK293 cells assessed as induction of Ca2+ internalization after 1 hr by fluo-4-AM dye based fluorescence assay; assay type: functional, cell-based
[17] = biological target: Metabotropic glutamate receptor 7 (Homo sapiens) (UniProt Q14831); experiment: Antagonist activity at human metabotropic glutamate receptor 7 expressed in HEK293 cells assessed as inhibition of glutamate-induced Ca2+ internalization after 1 hr by fluo-4-AM dye based fluorescence assay; assay type: functional, cell-based
[18] = biological target: Metabotropic glutamate receptor 4 (Homo sapiens) (UniProt Q14833); experiment: Antagonist activity at human metabotropic glutamate receptor 4 assessed as inhibition of glutamate-induced [35S]GTPgammaS binding preincubated for 30 mins followed by [35S]GTPgammaS addition measured after 30 mins by Topcount scintillation counting method; assay type: functional
[19] = biological target: Metabotropic glutamate receptor 8 (Homo sapiens) (UniProt O00222); experiment: Antagonist activity at human metabotropic glutamate receptor 8 expressed in HEK293 cells assessed as inhibition of glutamate-induced Ca2+ internalization after 1 hr by fluo-4-AM dye based fluorescence assay; assay type: functional, cell-based
[20] = biological target: Metabotropic glutamate receptor 3 (Homo sapiens) (UniProt Q14832); experiment: Antagonist activity at human metabotropic glutamate receptor 3 expressed in HEK293 cells assessed as inhibition of glutamate-induced Ca2+ internalization after 1 hr by fluo-4-AM dye based fluorescence assay; assay type: functional, cell-based
[21] = biological target: Metabotropic glutamate receptor 5 (Homo sapiens) (UniProt P41594); experiment: Positive allosteric modulation of human metabotropic glutamate receptor 5 expressed in HEK293 cells assessed as induction of Ca2+ […] after 1 hr in the presence of glutamate by fluo-4-AM dye based fluorescence assay; assay type: functional, cell-based
Sequence of Metabotropic glutamate receptor 5 (Homo sapiens) (P41594 21-1212 limits assumed): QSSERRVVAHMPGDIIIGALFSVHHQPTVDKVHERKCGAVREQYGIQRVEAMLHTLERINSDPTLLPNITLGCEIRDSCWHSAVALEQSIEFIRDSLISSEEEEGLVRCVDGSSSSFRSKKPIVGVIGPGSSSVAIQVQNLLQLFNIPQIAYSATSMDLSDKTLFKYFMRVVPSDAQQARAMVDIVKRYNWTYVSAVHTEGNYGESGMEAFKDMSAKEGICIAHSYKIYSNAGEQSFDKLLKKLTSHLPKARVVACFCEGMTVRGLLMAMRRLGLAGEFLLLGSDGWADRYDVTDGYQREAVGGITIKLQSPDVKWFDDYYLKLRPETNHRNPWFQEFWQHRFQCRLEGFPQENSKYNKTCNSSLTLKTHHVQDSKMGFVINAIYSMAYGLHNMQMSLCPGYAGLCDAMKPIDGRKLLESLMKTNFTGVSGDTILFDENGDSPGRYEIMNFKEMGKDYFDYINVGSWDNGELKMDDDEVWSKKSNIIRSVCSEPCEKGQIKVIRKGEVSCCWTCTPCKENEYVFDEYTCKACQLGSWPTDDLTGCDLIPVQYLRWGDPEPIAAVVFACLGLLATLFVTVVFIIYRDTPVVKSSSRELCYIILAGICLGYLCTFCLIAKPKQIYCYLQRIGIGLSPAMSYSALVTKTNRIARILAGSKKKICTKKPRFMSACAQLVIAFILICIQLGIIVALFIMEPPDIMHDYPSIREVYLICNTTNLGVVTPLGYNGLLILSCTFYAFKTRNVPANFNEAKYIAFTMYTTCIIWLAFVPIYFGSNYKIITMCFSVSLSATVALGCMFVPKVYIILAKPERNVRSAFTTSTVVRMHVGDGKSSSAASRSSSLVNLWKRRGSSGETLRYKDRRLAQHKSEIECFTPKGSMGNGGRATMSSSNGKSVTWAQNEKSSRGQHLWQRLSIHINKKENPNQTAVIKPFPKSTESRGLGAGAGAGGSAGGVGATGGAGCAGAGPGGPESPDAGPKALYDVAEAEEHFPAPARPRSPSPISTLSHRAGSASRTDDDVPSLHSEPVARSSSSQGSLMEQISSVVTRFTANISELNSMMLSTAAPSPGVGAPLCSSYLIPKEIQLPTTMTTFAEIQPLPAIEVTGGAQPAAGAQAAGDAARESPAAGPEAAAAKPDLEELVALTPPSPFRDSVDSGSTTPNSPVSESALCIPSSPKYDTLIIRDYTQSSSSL

[22] = biological target: Metabotropic glutamate receptor 6 (Rattus norvegicus) (UniProt P35349); experiment: Agonist activity at rat metabotropic glutamate receptor 6 expressed in CHO cell membranes assessed as increase in [35S]GTPgammaS binding preincubated for 30 mins followed by [35S]GTPgammaS addition measured after 30 mins by Topcount scintillation counting method; assay type: functional
[23] = biological target: Metabotropic glutamate receptor 1 (Homo sapiens) (UniProt Q13255); experiment: Antagonist activity at human metabotropic glutamate receptor 1 expressed in HEK293 cells assessed as inhibition of glutamate-induced Ca2+ internalization after 1 hr by fluo-4-AM dye based fluorescence assay; assay type: functional, cell-based
[24] = biological target: Metabotropic glutamate receptor 7 (Homo sapiens) (UniProt Q14831); experiment: Agonist activity at human metabotropic glutamate receptor 7 expressed in HEK293 cells assessed as induction of Ca2+ internalization after 1 hr by fluo-4-AM dye based fluorescence assay; assay type: functional, cell-based
[25] = biological target: Metabotropic glutamate receptor 1 (Homo sapiens) (UniProt Q13255); experiment: Agonist activity at human metabotropic glutamate receptor 1 expressed in HEK293 cells assessed as induction of Ca2+ internalization after 1 hr by fluo-4-AM dye based fluorescence assay; assay type: functional, cell-based
[26] = biological target: Metabotropic glutamate receptor 5 (Homo sapiens) (UniProt P41594); experiment: Agonist activity at human metabotropic glutamate receptor 5 expressed in HEK293 cells assessed as induction of Ca2+ internalization after 1 hr by fluo-4-AM dye based fluorescence assay; assay type: functional, cell-based
[27] = biological target: Metabotropic glutamate receptor 5 (Homo sapiens) (UniProt P41594); experiment: Antagonist activity at human metabotropic glutamate receptor 5 expressed in HEK293 cells assessed as inhibition of glutamate-induced Ca2+ internalization after 1 hr by fluo-4-AM dye based fluorescence assay; assay type: functional, cell-based

Kd [3] [nM]	EC50 [4] [nM]	TIME [5] [h]	K [6] [min⁻¹]	K [7]	Ki [8] [nM]	Drug uptake(free) (Brain) [ng/g]	SMILES	Activity (Rattus norvegicus [10])	Activity (Rattus norvegicus [11])	other results
3.8	18.6	0.25	0.067	1.8 ×10⁷ /M/min	5.01		FC(F)(F)c1c(-c2ccc(NC3CCOCC3)c(Cl)c2)ccn2c(CC3CC3)nnc12			EC80 [1]: 200 nM; Activity [2]: inactive; EC50 [9]: 18.6 nM
8.6	18.6	0.0883	0.189	2.2 ×10⁷ /M/min	3.63	3.5	Fc1cc(-c2ccn3c(CC4CC4)nnc3c2C(F)(F)F)ccc1Oc1ccnc(C2CC2)c1	Non-Toxic	Active	
1	12.3	0.272	0.061	6.2 ×10⁷ /M/min	6.03		Cc1ccc(Oc2ccc(-c3ccn4c(CC5CC5)nnc4c3Cl)cc2Cl)c(C)n1			Activity [13]: inactive; Activity [14]: inactive; inhibition [15]: inactive; Activity [16]: inactive; inhibition [17]: inactive; inhibition [18]: inactive; inhibition [19]: inactive; inhibition [20]: inactive; Activity [21]: inactive; Activity [22]: inactive; inhibition [23]: inactive; Activity [24]: inactive; Activity [25]: inactive; Activity [26]: inactive; inhibition [27]: inactive
2.5	8.71	0.502	0.033	1.3 ×10⁷ /M/min	2.57	5	Cc1ccc(Oc2ccc(-c3ccn4c(CC5CC5)nnc4c3C(F)(F)F)cc2F)c(C)n1	Non-Toxic	Active	

The next lines start with the molecule.

SMILES	Kd [3] [nM]	EC50 [4] [nM]	TIME [5] [h]	K [6] [min⁻¹]	K [7]	Ki [8] [nM]	Drug uptake(free) (Brain) [ng/g]	Activity (Rattus norvegicus [10])	Activity (Rattus norvegicus [11])	other results
FC(F)(F)c1c(CN2CCC(c3ccccc3)CC2)ccn2c(CC3CC3)nnc12										Activity (CHO-K1): inactive
N#Cc1c(N2CCC(c3ccccc3)CC2)ccn(CC2CC2)c1=O	51	79.4	0.185	0.09	1.7 ×10⁶ /M/min					Ki [12]: 26.3 nM
